Only some compounds are listed: those with a hit (about 1.4% of all), similar ones and a draw of the others.
FXIa inh: blocks human coagulation factor XIa protease activity | inhibition, % at 5 µM | purified FXIa, Boc-Glu-Ala-Arg-AMC fluorogenic substrate | 220,000 tested, 0.14% active;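 active means inhibition of at least 40%; inactive means inhibition below 40%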;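 further: fluorescence of freed AMC excited at 355 nm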
thrombin 1536: inhibitors of human thrombin | inhibition, % at 5 µM | 220,000 tested, 0.26% active | alpha-thrombin, Boc-VPR-AMC fluorogenic substrate cleavage;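 active means inhibition at or above 40%; inactive means inhibition below 40%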
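Material: Human alpha-thrombin protein | Buffer or medium: pH 7.5 Tris-saline with Tween 20 | Reagent: Boc-VPR-AMC substrate, 15 µM final | Schedule: Reaction at ambient temperature | Detection: AMC fluorescence at 355 nm excitation and 460 nm emission | Evaluation: Percent inhibition scaled between no-compound controls and no-enzyme blanks | Controls: no-compound enzyme wells and no-enzyme blanks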
hK5 inh: kallikrein 5 (human) inhibition | recombinant hK5, fluorogenic AMC substrate cleavage | inhibition, % at 5 µM | 210,000 tested, 0.59% active | AID 873;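 active means inhibition of 40% or more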
FXIIa inh: blocks human coagulation factor XIIa protease activity. purified FXIIa, Boc-QGR-AMC fluorogenic substrate, 2 h. inhibition, % at 5 µM. 220,000 tested, 0.3% active; in the data active means inhibition above about 40%
Target sequence (P00748 20-372 limits assumed): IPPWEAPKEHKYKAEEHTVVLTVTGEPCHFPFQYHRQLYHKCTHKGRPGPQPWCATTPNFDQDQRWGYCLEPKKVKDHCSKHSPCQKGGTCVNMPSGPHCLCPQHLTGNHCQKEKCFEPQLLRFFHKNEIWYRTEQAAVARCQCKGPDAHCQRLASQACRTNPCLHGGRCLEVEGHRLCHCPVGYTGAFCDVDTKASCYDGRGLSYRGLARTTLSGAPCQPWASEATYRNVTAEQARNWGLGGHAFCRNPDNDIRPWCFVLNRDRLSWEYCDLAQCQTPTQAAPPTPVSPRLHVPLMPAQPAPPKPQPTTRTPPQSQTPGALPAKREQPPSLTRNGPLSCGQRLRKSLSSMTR
Target sequence (P00748 373-615 limits assumed): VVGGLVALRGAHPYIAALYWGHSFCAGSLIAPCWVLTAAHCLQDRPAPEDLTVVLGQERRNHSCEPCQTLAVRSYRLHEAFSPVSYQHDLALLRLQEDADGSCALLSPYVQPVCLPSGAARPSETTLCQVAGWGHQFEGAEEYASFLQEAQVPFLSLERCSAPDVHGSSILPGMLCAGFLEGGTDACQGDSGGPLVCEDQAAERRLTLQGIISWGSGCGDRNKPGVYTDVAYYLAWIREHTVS
Calpain2 inh: inhibitors of pig calpain II | 220,000 tested, 0.37% active | purified calpain II, fluorogenic peptide substrate, 30 min | AID 1236 | inhibition, % at 16 µM;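 active means inhibition above about 50%, limit read from the data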
Hits are given with their value; . = inactive; / = no result shown.

SMILES	FXIa inh	thrombin 1536	hK5 inh	FXIIa inh	Calpain2 inh
CCNc1ccc2c(Cl)cc(=O)oc2c1	.	.	.	56.4	.
CCN(CC)C(=N)/C(C#N)=N/Nc1ccc(C)cc1	.	.	42.1	.	.
Cc1nc2nc[nH]n2c(=O)c1NS(=O)(=O)c1ccc([N+](=O)[O-])cc1	.	.	/	.	.
CSc1nn(CCc2ccncc2)c(=S)s1	.	.	.	.	.
CCOCCCNS(=O)(=O)c1ccc(NC(=O)c2ccc(OC)c([N+](=O)[O-])c2)cc1	42	.	.	.	.
Cc1cccc(C)c1OCC(O)CN (configuration not stated)	.	.	52	.	.
CN(C)C(CNC(C(=O)Nc1ccc([N+](=O)[O-])cc1Br)c1ccccc1)c1ccccc1 (configuration not stated)	.	.	.	.	53
O=C(CCn1ccc2ccccc21)NC1CCCc2ccccc21 (configuration not stated)	.	.	.	.	.
O=C(/C=C/c1ccccc1Cl)NCCc1ccc(F)cc1	.	.	.	.	.
CCc1nc(SCc2ccc(C(=O)OC)o2)n[nH]1	.	.	/	.	.
Fc1ccc(/C=N/Nc2nn[nH]n2)cc1	.	/	.	.	.
O=C(C1CCCCC1)N1CCC(c2nc3ccccc3[nH]2)CC1	.	.	71.5	.	.
C/C=C/c1ccc(OCCOCCOc2cccc3cccnc23)c(OC)c1	.	.	.	.	.
COc1cccc(CNC(=O)C2CCC(CNS(=O)(=O)c3cccc4nsnc34)CC2)c1 (configuration not stated)	.	.	.	.	.
COC(=O)c1cccc(N2CCCC2=O)c1	.	.	45.4	.	.
O=C(NCCSc1ccccc1)c1ccccc1	.	.	89	.	.
COc1ccc(OC)c(S(=O)(=O)Nc2c(F)cccc2F)c1	.	.	.	.	.
O=C(Nc1nc(-c2ccc(Cl)s2)cs1)c1cccs1	91.0	.	.	73.3	.
Cn1nc(C(F)(F)F)c2cc(NC(=O)OCc3ccc(F)cc3)sc21	.	.	.	.	90
Cc1cc(C(=O)NNS(=O)(=O)c2ccc(C(C)(C)C)cc2)nn1C(C)(C)C	.	.	.	.	.
Cc1cc2c(C)nc(N/N=C/c3ccc(F)cc3)nc2o1	.	.	.	.	.
COc1cccc(/C=N/n2c(N)c(S(=O)(=O)c3cccs3)c3nc4ccccc4nc32)c1OC	.	.	.	44	.
CC1CCC2(CC1)SCC(=O)N2c1ccccc1 (configuration not stated)	.	.	91	.	.
Cc1cccc(N2CCN(C(=O)Cn3cccc3C(=O)c3ccccc3)CC2)c1C	.	.	.	.	.
Cc1cccc(Nc2cc(C)c3c(O)cccc3n2)c1C	.	.	.	.	.
SMILES	FXIa inh	thrombin 1536	hK5 inh	FXIIa inh	Calpain2 inh
CC(/C=C1\SC(=S)N(c2ccc(C(=O)O)cc2)C1=O)=C\c1ccccc1	.	.	.	.	73.2
CCN(Cc1ccccc1)c1ccc(/C=N/NS(=O)(=O)c2ccc(C)c([N+](=O)[O-])c2)cc1	.	.	.	.	.
OC1C2(Cc3ccccc3)CN3CCN(C2)CC1(Cc1ccccc1)C3 (configuration not stated)	.	.	110	.	/
CCOc1ccc(N(CC(=O)NC(C)CC)S(C)(=O)=O)cc1 (configuration not stated)	.	.	.	.	.
O=C(CCCN1C(=O)c2cccc3cccc(c23)C1=O)NCc1cccnc1	.	.	.	49.1	.
O=C(N[C@@H](Cc1ccccc1)C(=O)OCc1ccccc1)c1nc[nH]c1C(=O)NCc1ccccc1	.	.	.	.	.
FC(F)(F)c1nnc2ccc(NCc3ccccc3)nn12	.	.	.	.	92
CN(C)C=NCCn1c(N2CCOCC2)nc2c1c(=O)n(C)c(=O)n2C	.	.	.	.	.
COC(=O)c1ccc(C2C(C(=O)c3cc4ccccc4o3)=C(O)C(=O)N2CCCN(C)C)cc1 (configuration not stated)	.	.	.	.	.
Cc1onc(-c2c(Cl)cccc2Cl)c1-c1nnc(-c2ccc(Cl)cc2)o1	.	.	.	.	.
O=C(O)CCC(=O)N1N=C(c2ccccc2)CC1c1cccs1 (configuration not stated)	.	.	.	.	.
C=C(C)CNC(=S)N/N=C/c1c(F)cccc1F	.	.	.	.	57
